Series [1] can be described thus: Clearance in human liver microsomes. The series is classed as ADME, Microsome. A general note: Microsomes from liver hold many membrane-bound enzymes, among them those of drug oxidation.
A short description of series [2]: Clearance in mouse liver microsomes. Type of series: ADME, Microsome.
The nature of series [3]: Blood clearance in iv dosed dog. The series is classed as ADME, organism-based, Canis lupus familiaris. The following applies: whole blood.
A short description of series [4]: Clearance in rat liver microsomes. Type of series: ADME, Microsome.
The next series deals with PC-3. The series is described as follows: Cytotoxicity against human PC3 cells after 4 days by CellTiter-Glo assay. The following applies: PC-3, 96 h. On the technique in general: ATP-based viability assays read luminescence as a measure of living cells.
The nature of series [5]: Volume of distribution at steady state in iv dosed dog. The following applies: in vivo, read-out: Vdss. Type of series: ADME, organism-based, Canis lupus familiaris.
The next series has as its target Cytochrome P450 3A4 (Homo sapiens, UniProt P08684). Nature of the series: Time dependent inhibition of human CYP3A4 preincubated for 30 mins in presence of NADPH. The series is classed as ADME. The essentials:
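TDI IC50 is the inhibitor concentration giving 50% loss of CYP3A4 activity after a 30 min pre-incubation with NADPH. It is reported as clean where no IC50 could be measured.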

The nature of series [6]: Inhibition of mTORC2 in human NCI-PC3 cells assessed as inhibition of AKT phosphorylation.
In series [7] the test system is Mus musculus. The series is described as follows: Inhibition of mTORC2-mediated AKT phosphorylation in human PC3 cells xenografted in NCR mouse up to 5 mg/kg, po measured at 6 hrs. Type of series: functional, organism-based. Also noted: dose 5 mg/kg. The following applies: PC-3. For orientation: In xenograft studies the graft and the host belong to different species.

The target in the next series is mTORC1 (Homo sapiens, UniProt P42345). Nature of the series: Inhibition of mTORC1 in human NCI-PC3 cells assessed as inhibition of p70S6K phosphorylation. The series is classed as cell-based.
Series [8] concerns the target Serine/threonine-protein kinase mTOR (Homo sapiens, UniProt P42345). Nature of the series: Inhibition of human recombinant mTOR expressed in insect cells assessed as inhibition of phosphorylation of (GFP)-4-EBP1 protein after 30 mins by fluorescence resonance energy transfer assay.
Series [9] is described as follows: Volume of distribution at steady state in mouse at 1 mg/kg, iv. Type of series: ADME, organism-based. Also noted: dose 1 mg/kg, route intravenous. The following applies: in vivo, read-out: Vdss. The procedure, abridged: (§1)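 Mouse PK used iv dosing at 1 mg/kg as a 60% PEG solution and po dosing at 5 mg/kg as a suspension in MCT. Clearance, unbound clearance, Vss, t1/2 and oral bioavailability were derived from these doses.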

The nature of series [10]: Oral bioavailability in mouse at 5 mg/kg. The following applies: in vivo. The series is classed as ADME, organism-based. The procedure, abridged:
as §1

Series [11] is described as follows: Antitumor activity against human MCF7-neo/Her2 xenografted in nude mouse at 12.5 mg/kg, qd measured after 14 days. Type of series: functional. The following applies: 336 h, read-out: TGI.
Series [12] can be described thus: Half life in iv dosed dog. The following applies: in vivo. Type of series: ADME, organism-based, Canis lupus familiaris.
Series [13] in a line: Kinetic solubility of the compound. The series is classed as physicochemical.
The nature of series [14]: Plasma protein binding in rat at 5 uM after 4 hrs by rapid equilibrium dialysis. The series is classed as ADME, cell-free. The following applies: read-out: PPB (converted).
The nature of series [15]: Plasma protein binding in human at 5 uM after 4 hrs by rapid equilibrium dialysis. The following applies: read-out: PPB (converted). The series is classed as ADME, cell-free.
Series [16] is described as follows: Plasma protein binding in mouse at 5 uM after 4 hrs by rapid equilibrium dialysis. The following applies: read-out: PPB (converted). Type of series: ADME, cell-free.
Series [17] has as its system Mus musculus. The series is described as follows: Unbound clearance in mouse at 1 mg/kg, iv. The series is classed as ADME, organism-based. Also noted: dose 1 mg/kg, route intravenous. The following applies: in vivo. The essentials: as §1
For series [18], the system named is Mus musculus. The series is described as follows: Inhibition of mTORC1-mediated S6RP phosphorylation in human PC3 cells xenografted in NCR mouse up to 5 mg/kg, po measured at 6 hrs. The series is classed as functional, organism-based. Also noted: dose 5 mg/kg. The following applies: PC-3.
The nature of series [19]: Clearance in mouse at 1 mg/kg, iv. The following applies: in vivo. Type of series: ADME, organism-based. Also noted: dose 1 mg/kg, route intravenous. The procedure, abridged: as §1
The target of series [20] is T1, Phosphatidylinositol 4,5-bisphosphate 3-kinase catalytic subunit delta isoform (Homo sapiens) (UniProt O00329).
T1 sequence (whole entry): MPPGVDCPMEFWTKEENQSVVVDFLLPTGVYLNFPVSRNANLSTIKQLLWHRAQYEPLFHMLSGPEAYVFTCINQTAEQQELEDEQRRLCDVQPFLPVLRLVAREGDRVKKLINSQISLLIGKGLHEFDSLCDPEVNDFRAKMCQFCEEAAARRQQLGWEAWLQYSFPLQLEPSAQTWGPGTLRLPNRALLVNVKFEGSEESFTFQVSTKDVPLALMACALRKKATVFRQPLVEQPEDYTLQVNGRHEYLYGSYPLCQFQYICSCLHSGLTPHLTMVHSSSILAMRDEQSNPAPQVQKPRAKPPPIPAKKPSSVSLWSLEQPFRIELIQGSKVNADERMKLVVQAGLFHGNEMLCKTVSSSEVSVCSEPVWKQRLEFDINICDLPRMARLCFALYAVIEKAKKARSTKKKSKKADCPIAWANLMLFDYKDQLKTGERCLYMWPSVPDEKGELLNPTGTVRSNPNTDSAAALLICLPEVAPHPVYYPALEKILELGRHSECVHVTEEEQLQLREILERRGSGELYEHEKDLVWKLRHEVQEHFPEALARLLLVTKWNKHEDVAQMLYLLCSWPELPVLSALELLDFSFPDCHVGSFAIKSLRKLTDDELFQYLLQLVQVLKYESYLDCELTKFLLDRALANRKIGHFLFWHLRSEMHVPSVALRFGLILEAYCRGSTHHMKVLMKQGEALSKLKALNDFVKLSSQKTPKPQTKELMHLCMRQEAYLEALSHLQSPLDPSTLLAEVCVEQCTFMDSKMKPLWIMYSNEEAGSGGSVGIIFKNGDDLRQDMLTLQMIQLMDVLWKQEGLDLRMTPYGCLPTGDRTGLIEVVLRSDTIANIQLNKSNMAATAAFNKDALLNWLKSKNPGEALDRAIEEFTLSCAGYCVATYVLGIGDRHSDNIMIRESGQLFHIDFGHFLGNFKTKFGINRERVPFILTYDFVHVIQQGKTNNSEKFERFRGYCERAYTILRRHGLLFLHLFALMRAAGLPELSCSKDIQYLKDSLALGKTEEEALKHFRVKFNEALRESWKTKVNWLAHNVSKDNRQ
The series is described as follows: Inhibition of PI3Kdelta (unknown origin) at 1 uM.

A further series relates to Canis familiaris. The series is described as follows: Unbound blood clearance in iv dosed dog. Type of series: ADME, organism-based, Canis lupus familiaris. The following applies: in vivo.
Series [21] is described as follows: Half life in mouse at 1 mg/kg, iv. The series is classed as ADME, organism-based. Set-up: dose 1 mg/kg, route intravenous. The following applies: in vivo. The essentials:
as §1

Series [22] can be described thus: Cytotoxicity against human MCF7 neo/Her2 cells after 3 days by CellTiter-Glo assay. The following applies: MCF7, 72 h.
Series [23] concerns Plasma. Nature of the series: Plasma concentration in NCR nude mouse xenografted with human PC3 cells at 50 to 100 mg/kg, po measured at 6 to 10 hrs. Type of series: ADME, organism-based, PC-3. Set-up: route oral. The following applies: in vivo.
Series [24] concerns Plasma. The series is described as follows: Unbound plasma concentration in NCR nude mouse xenografted with human PC3 cells at 50 to 100 mg/kg, po measured at 6 to 10 hrs. Also noted: route oral. The following applies: in vivo. Type of series: ADME, organism-based, PC-3.
For series [25], the species on record is Mus musculus. The following applies: NCR, NCI-PC3, 50 to 100 mg/kg.
For series [26], the species on record is Mus musculus. The following applies: NCR, NCI-PC3, 50 to 100 mg/kg. The source holds these as a separate data set.

For orientation: clearance means the volume of plasma or blood freed of the substance per unit of time. Higher therefore signals a high capacity for elimination. A word on the EC50: it is the concentration giving half of the maximal effect. Higher therefore signals weaker potency. In general, IC50 refers to the concentration at which inhibition is half-maximal. Broadly, the inhibition is the relative decrease from the control value, in per cent. One may read the Ki as the dissociation constant of the complex between target and ligand, obtained from inhibition or displacement. In general, half-life refers to the time needed for the level to fall by half in the phase considered. Read a high half-life as slow decline.

The source made the active and inactive calls.

Chain of Cytochrome P450 3A4 (P08684 whole entry): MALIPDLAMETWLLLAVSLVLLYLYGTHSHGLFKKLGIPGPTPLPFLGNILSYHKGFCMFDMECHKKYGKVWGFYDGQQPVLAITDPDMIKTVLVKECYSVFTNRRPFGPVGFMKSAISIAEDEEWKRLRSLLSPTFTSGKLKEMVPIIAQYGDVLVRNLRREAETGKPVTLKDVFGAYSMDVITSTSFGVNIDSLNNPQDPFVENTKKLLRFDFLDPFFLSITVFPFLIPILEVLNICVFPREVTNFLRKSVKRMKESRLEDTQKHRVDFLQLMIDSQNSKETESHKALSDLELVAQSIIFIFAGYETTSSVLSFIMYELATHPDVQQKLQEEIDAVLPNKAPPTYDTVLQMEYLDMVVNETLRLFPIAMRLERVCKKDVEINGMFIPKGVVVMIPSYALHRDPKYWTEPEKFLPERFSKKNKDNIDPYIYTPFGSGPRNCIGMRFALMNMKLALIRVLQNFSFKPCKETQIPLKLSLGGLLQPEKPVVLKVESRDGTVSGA

Regarding `CCNC(=O)Nc1ccc(-c2nc3c(c(N4CCOC[C@@H]4C)n2)C[C@@H]2CC[C@H]3N2C2COC2)cc1`, the CLhep predicted is 0.84 L/h/kg in [1], 3.06 L/h/kg in series [2] and 1.62 L/h/kg in [4]. Besides, the clearance in series [3] was 0.36 L/h/kg; in [19], 0.288 L/h/kg. Moreover, the EC50 with PC-3 stood at 0.029 µM; in [22], 0.075 µM. Also, the values for the Vd in series [5] and in series [9] were 3 L/kg and 0.53 L/kg, respectively. For the same compound, the results for the half-inhibitory concentration (IC50) (at Cytochrome P450 3A4; in series [6]; on mTORC1) were over 10 µM, 0.0034 µM and 0.0027 µM, respectively. Also, the inhibition entry in the series on Mus musculus [7] and in the series on Mus musculus [18] was “Active” each time. The inhibition constant Ki in series [8] amounted to 0.0015 µM. For the same compound, the bioavailability in series [10] was found to be 82%. In addition, the inhibition in vivo at 12.5 mg/kg in [11] is 57%. The half-life in series [12] was 3.1 h; in series [21], 2 h. In [13], the Kinetic_solubility result is “soluble”. Further, the figures for the fraction unbound at 4 h, 5 µM in [14], in [15] and in series [16] were 0.24, 0.15 and 0.13, respectively. Also, the figures for the CL free in the series on Mus musculus [17] and in the series with Canis familiaris were 2.28 L/h/kg and 2.64 L/h/kg, respectively. This compound registered an inhibition in series [20] of 51%.
Consider `CCNC(=O)Nc1ccc(-c2nc3c(c(N4CCOC[C@@H]4C)n2)[C@H]2CC[C@@H](C3)N2C)cc1`, for which the CLhep predicted was 0.72 L/h/kg in series [1], 2.52 L/h/kg in series [2] and 1.08 L/h/kg in series [4]. Moreover, the concentration in the series with Plasma [23] is over 1 µM. Moreover, the EC50 came to 0.103 µM with PC-3 and 0.097 µM in [22]. Also, in the series with Plasma [24], the “Cp(f)” value is over 0.32 µM. Further, in series [6], the IC50 was 0.0039 µM. Besides, the inhibition entry in the series filed under Mus musculus [25] and in the series listed under Mus musculus [26] was “Active” throughout. Moreover, the Vd in series [9] came to 4.5 L/kg. The bioavailability in series [10] stood at 114%. The solubility kinetic in series [13] (read-out: Kinetic_solubility) is over 75 µM. Further, the results for the fraction unbound at 4 h, 5 µM in [14], in [15] and in series [16] were 0.73, 0.62 and 0.32, respectively. In the series on Mus musculus [17], the CL free amounted to 12.4 L/h/kg. In addition, the clearance in series [19] was found to be 4.02 L/h/kg. This compound also showed a half-life in [21] of 0.8 h.
